Screens: PubChem, The Scripps Research Institute Molecular Screening Center
NPY1 pot ag – human NPY-Y1 potentiation or agonism, primary screen; P25929; NPY-Y1 expressing cells, potentiator/agonist activation; activation, % at 3.6 µM; 0.37% of 220,000 active; AID 1304; in the data active = activation above about 33%, passing the limit was not always enough;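 also: cells stimulated with NPY at EC10 then isoproterenol at EC100; 0% = low agonist plus stimulus and 100% = saturating agonist plus stimulus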
Target sequence (P25929 whole entry, looked up): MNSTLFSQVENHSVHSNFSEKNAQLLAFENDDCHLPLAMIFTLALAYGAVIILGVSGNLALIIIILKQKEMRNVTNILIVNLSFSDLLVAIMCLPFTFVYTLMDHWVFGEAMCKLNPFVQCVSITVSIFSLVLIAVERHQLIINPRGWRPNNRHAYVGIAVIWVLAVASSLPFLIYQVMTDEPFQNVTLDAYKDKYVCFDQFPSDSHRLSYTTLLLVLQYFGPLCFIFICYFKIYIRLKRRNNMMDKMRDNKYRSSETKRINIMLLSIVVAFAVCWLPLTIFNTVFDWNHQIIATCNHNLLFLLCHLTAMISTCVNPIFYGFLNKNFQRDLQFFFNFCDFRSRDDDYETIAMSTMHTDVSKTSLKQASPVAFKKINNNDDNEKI
NPY-Y2 antag – antagonists of human neuropeptide Y receptor Y2; NPY-Y2 expressing cells, antagonist mode; inhibition, % at 2.7 µM; 0.99% of 140,000 active; in the data active = inhibition above about 17%;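 also: 0% = vehicle with agonist challenge and 100% = reference antagonist with challenge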
NPY Y1 blocker – antagonists of human neuropeptide Y receptor Y1; P25929; HEK293-CNG Y1 cells, membrane potential fluorescence; NPY at EC95, then isoproterenol; AID 1040; 1% of 200,000 active; inhibition, % at 3.6 µM;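 active = inhibition above the campaign mean inhibition of all tested compounds plus 3 SD, cut at about 20% in these data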;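 also: 0% = DMSO wells given NPY plus isoproterenol and 100% = isoproterenol alone without NPY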
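Material: HEK293 Y1/CNG channel cell line | Also added: NPY (25 nM), isoproterenol (1 µM), Ro 20-1724 (25 µM) | Compound: One concentration, 3.6 µM, in 0.4% DMSO | Schedule: 3 h dye uptake, 1 h room-temperature compound, 45 min post-isoproterenol | Signal: Membrane-potential fluorescent dye readout | Read-out: % inhibition of NPY effect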
NPY2 pot ag – potentiates or activates human NPY-Y2 receptor | P49146 | cells expressing NPY-Y2, potentiator/agonist read-out | activation, % at 3.6 µM | 0.45% of 220,000 active | AID 1359; in the data active = activation above about 27%;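 also: cells stimulated with NPY near EC25 plus isoproterenol at EC100; 0% = vehicle plus submaximal agonist and 100% = vehicle plus saturating agonist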
* marks the source's active call; other numbers are inactive results; . = not tested or not shown. Sampled rows, rich in hits. Any-hit rate of the full collection: about 1.8%.

SMILES | NPY1 pot ag | NPY-Y2 antag | NPY Y1 blocker | NPY2 pot ag
CC(C)(C)OC(=O)COc1cc(O)c2c(=O)cc(-c3ccccc3)oc2c1 | 9 | 16 | 0 | 1
CCOC(=O)Cn1c(=O)oc2cc(S(=O)(=O)Nc3c(C)cc(C)cc3C)ccc21 | 38* | 0 | -8 | 24
C1CCN(c2nc(N3CCCC3)nc(N3CCNCC3)n2)C1 | 79* | 3 | -8 | 69*
O=C(Nc1ccccc1)C1C2CCC3C(CCC21)C3(Cl)Cl (stereo unspecified) | -1 | 14 | 21* | -17
C=CC[n+]1c(-c2ccc(OCC)cc2)csc1NNC(=O)Nc1ccccc1 | 95* | 1 | -14 | 81*
COC(=O)c1cc(C(=O)Nc2nnc(CC(C)C)s2)cc([N+](=O)[O-])c1 | -4 | 3 | -1 | 11
CCOC(=O)N1CCC(NC(=O)C2=CCN(S(=O)(=O)c3ccccc3)CC2)CC1 | -21 | . | . | -8
O=[N+]([O-])c1ccccc1N/N=C/c1c[nH]c2ccccc12 | 105* | -14 | -18 | 86*
Clc1ccc(-c2nc(N3CCCCC3)nc3ccccc23)cc1 | -10 | 3 | 2 | -4
CCN(CC)c1ccc(NC(=O)CN2CCN(S(=O)(=O)c3cc(Cl)ccc3OC)CC2)cc1 | 53* | -2 | -11 | 33*
COc1cc(/C=N/NC(=O)c2ccc([N+](=O)[O-])cc2Cl)cc(Br)c1O | 0 | 3 | -7 | 1
COC(=O)c1cc(S(=O)(=O)n2nc(C)c(Br)c2C)c(Cl)cc1Cl | 52* | 4 | -6 | 34*
N#Cc1nc(-c2ccco2)oc1N1CCC(Cc2ccccc2)CC1 | -23 | 20* | 21* | -20
CCOc1cc(/C=C2/C(=N)N3C=CSC3=NC2=O)ccc1OCCCOc1ccccc1C | -23 | 9 | 0 | 3
Cc1ccc(N(CC(=O)N/N=C/c2ccc(OC3CSC3)cc2)S(=O)(=O)c2ccccc2)cc1 | -8 | 3 | 6 | -14
N#Cc1nc(COc2ccc(Cl)cc2)oc1N1CCN(Cc2ccccc2)CC1 | -49 | 32* | 34* | -37
O=C(NC(Cc1ccccc1)C(=O)O)/C(=C\c1ccco1)NC(=O)c1ccco1 (stereo unspecified) | 4 | . | 11 | -5
Cc1cc(C)nc(SCc2ccc(C(=O)N/N=C3\CC(C)CC(C)(C)C3)cc2)n1 (stereo unspecified) | -4 | 6 | 3 | -2
Cc1ccc(C(=O)N/C(=C\c2ccc(-c3ccc(Cl)cc3)o2)C(=O)NCCCN(C)C)cc1 | -14 | . | 21* | -2
COc1ccc(N2CCN(c3oc(COc4ccccc4)nc3C#N)CC2)cc1 | 1 | 27* | 39* | -12
Cc1cc(C)n(-c2ccc(F)cc2CN2CCN(C3CCCC3)C(CCO)C2)n1 (stereo unspecified) | 17 | . | 20* | -10
CCCCOn1c(C)c(C(=O)OCC)c2c3nonc3ccc21 | -67 | 23* | 67* | -45
Nc1nc(-c2ccc(Cl)cc2)c(N=Nc2ccc(S(=O)(=O)N3CCOCC3)cc2)s1 | 11 | -6 | 5 | 0
CCCCOn1c(C)c(C(=O)OCC)c2c3no[n+]([O-])c3ccc21 | -16 | 5 | 5 | -7
CCOC(=O)c1ccc(NC(=O)NCCN2CCCCC2)cc1 | 15 | 1 | -3 | 20
SMILES | NPY1 pot ag | NPY-Y2 antag | NPY Y1 blocker | NPY2 pot ag
N#Cc1nc(-c2ccco2)oc1N1CCN(c2ccccc2)CC1 | -44 | 11 | 26* | -4
Cc1[nH]c2c(C)cccc2c1CCNC(=O)c1ccc2c(c1[N+](=O)[O-])C(=O)c1ccccc1C2=O | 68* | -6 | -22 | 59*
O=C(c1ccco1)N1CCN(S(=O)(=O)c2ccc(Br)s2)CC1 | -24 | 6 | 3 | 6
CC(=O)c1ccc(NC(=O)Nc2ccc(NS(=O)(=O)c3ccc(C)cc3)cc2)cc1 | 45* | -9 | -12 | 40*
CCOc1ccccc1NC(=O)C1C2CCC3C(CCC21)C3(Cl)Cl (stereo unspecified) | -18 | . | 10 | -13
CCOC(=O)CSc1ccc(C(=O)Nc2ccc(OC)cc2)cn1 | 75* | . | -4 | 37*
O=C(/C=C/c1ccco1)Nc1ccccc1C(=O)Nc1cccc(C(=O)O)c1 | 48* | . | . | 43*
CCCCN(CCCC)CC(O)CN(c1cc([N+](=O)[O-])ccc1OC)S(=O)(=O)c1ccccc1 (stereo unspecified) | -28 | 20* | 23* | -4
O=C(c1ccc(S(=O)(=O)Nc2ccc(F)cc2)cc1)N1CCN(c2ccccn2)CC1 | -3 | . | -5 | 8
COC(=O)C(Cc1ccc(O)cc1)NC(=O)C12CC3CC(CC(C3)C1)C2 (stereo unspecified) | 51* | . | -9 | 63*
COc1ccc(C(=O)/C=C/Nc2ccc(C)cn2)cc1OC | -9 | 2 | 1 | -12
COC(=O)C(C)N(C(=O)c1ccc(Cl)cc1)c1c(C)cccc1C (stereo unspecified) | -15 | 7 | 9 | -5
CCCC[n+]1c(-c2ccc(Cl)cc2Cl)csc1Nc1ccccc1 | -10 | 3 | 17 | 15
Cc1ccc(S(=O)(=O)N(CC(=O)O)Cc2ccccc2F)cc1 | -12 | 6 | -1 | 5
CN(C)CCn1c(C(=O)Nc2ccccc2)cc2ccccc21 | -67 | 20* | 38* | -36
CCC(C)n1c(SCC(=O)NCc2ccco2)nnc1-c1cccc(S(=O)(=O)N2CCOCC2)c1 (stereo unspecified) | 6 | -1 | 5 | -10
Cc1ccccc1NC(=O)c1ccc(CN2CCC(Cc3ccccc3)CC2)cc1 | 20 | 13 | 6 | 38*
CCOC(=O)c1cc(-c2ccco2)nc2c1c(C)nn2CCC#N | -6 | 10 | 10 | -17
O=C(CSc1nnc2n(C3CCCC3)c(=O)c3ccccc3n12)N1CCCCCC1 | 92* | 3 | -10 | 86*
CCC(=O)Nc1c(C#N)c2nc3ccccc3nc2n1C1CCCCC1 | -22 | 3 | 6 | -4
CC(C)C(=O)NCc1cc(-c2ccccc2)no1 | 12 | . | 6 | -2
CCOC(=O)C1=C(C)NC(=O)NC1c1cc(Br)c(O)c(OC)c1 (stereo unspecified) | 10 | 1 | -3 | -6
CCOC(=O)CSc1ccc(C(=O)Nc2ccc(Cl)cc2)cn1 | -11 | . | 0 | -1
CCOc1cccc2sc(NN)nc12 | 38* | . | -9 | 32
CCOC(=O)c1cc(-c2ccc(OC)cc2F)nc2c1c(C)nn2CCC#N | 14 | 20* | 26* | 0
SMILES | NPY1 pot ag | NPY-Y2 antag | NPY Y1 blocker | NPY2 pot ag
CCC(=O)N1CCc2cc(S(=O)(=O)N(CC)c3cccc(C)c3)ccc21 | 13 | 5 | 2 | -6
CCOc1ccccc1N(C(=O)c1snc(C(N)=O)c1N)C(C(=O)NC1CCCC1)c1ccco1 (stereo unspecified) | -4 | 20* | 26* | -2
CN(C(=O)CSc1nnc(-c2ccccc2)c(-c2ccccc2)n1)C1CCS(=O)(=O)C1 (stereo unspecified) | -6 | 3 | -3 | -10
Cc1cc2c(OCC(O)CN3CCCCC3)cccc2[nH]1 (stereo unspecified) | 110* | . | -14 | 101*
O=C(COC(=O)c1ccc(S(=O)(=O)NCc2ccco2)cc1)NC1CCCCCC1 | 16 | 1 | 2 | 8
CCc1ccc(OCC(=O)NC(NC(=S)Nc2ccccc2C)C(Cl)(Cl)Cl)cc1 (stereo unspecified) | -1 | 19* | 21* | 3
